Reference: ChEMBL document CHEMBL6092177, “Applying molecular hybridization to design a new class of pyrazolo[3,4-d]pyrimidines as Src inhibitors active in hepatocellular carcinoma” (Eur J Med Chem, 2024)
Values after ≈ are worked out from the molar mass of the structure shown.

Tested on: Huh-7
Assay: Antiproliferative activity against human Huh-7 cells assessed as cell growth inhibition measured at 72 hrs by MTT assay
Conditions: Huh-7, 72 h
Work on `Cn1ncc2c(Nc3ncc(C(=O)Nc4cccc(O)c4)s3)nc(NCCO)nc21` yielded an IC50 of 26.1 µM. For `O=C(Nc1ccccc1)c1cnc(Nc2ncnc3c2cnn3CC(Cl)c2ccccc2)s1` (configuration not stated), the IC50 was 15.3 µM.

Tested on: HepG2
Assay: Antiproliferative activity against human HepG2 cells assessed as cell growth inhibition measured at 72 hrs by MTT assay
Conditions: HepG2, 72 h
`Cn1ncc2c(Nc3ncc(C(=O)Nc4cccc(O)c4)s3)nc(NCCO)nc21` showed an IC50 of 6.52 µM. In the case of `O=C(Nc1ccccc1)c1cnc(Nc2ncnc3c2cnn3CC(Cl)c2ccccc2)s1` (configuration not stated), the IC50 is reported as 3.7 µM.

Tested on: not listed separately
Assay: Apparent permeability of compound in PBS buffer at pH 7.4 incubated for 4 hrs by LC-UV-MS analysis
Assay type: ADME
Conditions: not told
Outline: (§1)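 PAMPA: DMSO stock diluted 1:1 with 10 mM PBS pH 7.4 as donor, through filter coated with 1% phosphatidylcholine in dodecane. Acceptor DMSO/PBS 1:1; incubated at rt for 4 h with gentle shaking. Both compartments quantified by LC-UV-MS to give Papp and % membrane retention; three independent experiments in triplicate.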
In the case of `Cn1ncc2c(Nc3ncc(C(=O)Nc4cccc(O)c4)s3)nc(NCCO)nc21`, the Papp at 4 h is reported as less than 0.1 ×10⁻⁶ cm/s. In the case of `O=C(Nc1ccccc1)c1cnc(Nc2ncnc3c2cnn3CC(Cl)c2ccccc2)s1` (configuration not stated), the Papp at 4 h is reported as 12 ×10⁻⁶ cm/s.

Tested on: not listed separately
Assay: Stability in human plasma measured after 24 hrs by UV-LC/MS analysis
Assay type: ADME, cell-free
Conditions: read-out: Stability
Work on `Cn1ncc2c(Nc3ncc(C(=O)Nc4cccc(O)c4)s3)nc(NCCO)nc21` yielded a remaining at 24 h of 94.5%. `O=C(Nc1ccccc1)c1cnc(Nc2ncnc3c2cnn3CC(Cl)c2ccccc2)s1` (configuration not stated) showed a remaining at 24 h of 88.5%.

Tested on: Huh-7
Assay: Antiproliferative activity against human Huh-7 cells assessed as cell growth inhibition measured at 48 hrs by MTT assay
Conditions: Huh-7, 48 h
Compound `Cn1ncc2c(Nc3ncc(C(=O)Nc4cccc(O)c4)s3)nc(NCCO)nc21` has an IC50 of 48.8 µM. Work on `O=C(Nc1ccccc1)c1cnc(Nc2ncnc3c2cnn3CC(Cl)c2ccccc2)s1` (configuration not stated) yielded an IC50 of 21.2 µM.

Tested on: not listed separately
Assay: Metabolic stability in human liver microsome measured after 1 hr in presence of NADPH by UV/LC-MS analysis
Assay type: ADME
Conditions: liver microsomes, read-out: Stability
Outline: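 Compound incubated with HLM (0.2 mg/mL) and NADPH (in 48 mM MgCl2) in 10 mM PBS pH 7.4 at 37 °C for 60 min with shaking. Stopped with cold ACN, centrifuged, dried under N2 and quantified by UV/LC-MS for % unmetabolized.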
Compound `Cn1ncc2c(Nc3ncc(C(=O)Nc4cccc(O)c4)s3)nc(NCCO)nc21` has a remaining at 1 h greater than 100%. `O=C(Nc1ccccc1)c1cnc(Nc2ncnc3c2cnn3CC(Cl)c2ccccc2)s1` (configuration not stated) gave a remaining at 1 h of 99%.

Tested on: HepG2
Assay: Antiproliferative activity against human HepG2 cells assessed as cell growth inhibition measured at 48 hrs by MTT assay
Conditions: HepG2, 48 h
Compound `O=C(Nc1ccccc1)c1cnc(Nc2ncnc3c2cnn3CC(Cl)c2ccccc2)s1` (configuration not stated) has an IC50 of 7.46 µM.

Tested on: not listed separately
Assay: Permeability of the compound in PBS buffer at pH 7.4 assessed as membrane retention rate by PAMPA method
Assay type: ADME
Conditions: not given
Outline: as §1
For `Cn1ncc2c(Nc3ncc(C(=O)Nc4cccc(O)c4)s3)nc(NCCO)nc21`, the membrane retention was 7.28%. For `O=C(Nc1ccccc1)c1cnc(Nc2ncnc3c2cnn3CC(Cl)c2ccccc2)s1` (configuration not stated), the membrane retention was 8.36%.

Tested on: not listed separately
Assay: Thermodynamic solubility of compound by LC-MS/MS analysis
Assay type: physicochemical
Conditions: read-out: Therm_solubility
Outline: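 Thermodynamic solubility: solubilized compound quantified in triplicate by LC-MS/MS on a C18 column with water/ACN gradient, both with 0.1% formic acid. Calibration from DMSO standards 0.1–100 µM; LoQ below 0.01 µM.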
`Cn1ncc2c(Nc3ncc(C(=O)Nc4cccc(O)c4)s3)nc(NCCO)nc21` gave a solubility thermodynamic of 0.01 µg/mL (≈ 0.0234 µM). With `O=C(Nc1ccccc1)c1cnc(Nc2ncnc3c2cnn3CC(Cl)c2ccccc2)s1` (configuration not stated) the solubility thermodynamic was less than 0.01 µg/mL.
